Consider one compound from publication PMC6633905 (Molecular pharmaceutics, 2018).

The structures appear in SMILES notation.

In one experiment the target is T1, human DP1 receptors (Homo sapiens, UniProt Q13258).
T1 sequence (Q13258 1-359): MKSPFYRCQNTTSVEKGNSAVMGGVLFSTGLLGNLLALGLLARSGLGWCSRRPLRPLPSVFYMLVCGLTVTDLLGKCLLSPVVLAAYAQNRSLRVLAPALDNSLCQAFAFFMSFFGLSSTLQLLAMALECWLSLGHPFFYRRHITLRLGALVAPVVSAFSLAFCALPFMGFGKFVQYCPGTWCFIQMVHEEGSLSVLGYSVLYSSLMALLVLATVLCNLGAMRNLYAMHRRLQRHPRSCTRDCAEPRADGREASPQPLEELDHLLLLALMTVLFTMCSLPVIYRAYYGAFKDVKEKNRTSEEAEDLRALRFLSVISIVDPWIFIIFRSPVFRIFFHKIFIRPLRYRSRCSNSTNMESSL
Description: cAMP TR-FRET counter screen in C6-glioma cells, DP1. The format is cell-based. The settings on record: read-out: DP1 KB; Schild KB; C6-glioma cells overexpressing DP1; agonist BW245C. The method, boiled down:
(§1)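 Rat C6 glioma cells stably expressing the human receptor, seeded 4,000/well overnight; 0.5 h in HBSS with 20 μM rolipram at room temperature; test compound for 10 or 50 min, then rising agonist concentrations for 40 min. Lysis, cAMP-d2/anti-cAMP-Cryptate TR-FRET (F665/F590).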

The target of another experiment is human IP receptors (Homo sapiens, UniProt P43119). Description: cAMP TR-FRET counter screen in C6-glioma cells, IP. The settings on record: read-out: IP KB; Schild KB; C6-glioma cells overexpressing IP; agonist iloprost. The format is cell-based. The essentials:
as §1
(TR-FRET usually uses a lanthanide donor and a delayed reading to cut background.)

human IP receptors, sequence (P43119 whole entry): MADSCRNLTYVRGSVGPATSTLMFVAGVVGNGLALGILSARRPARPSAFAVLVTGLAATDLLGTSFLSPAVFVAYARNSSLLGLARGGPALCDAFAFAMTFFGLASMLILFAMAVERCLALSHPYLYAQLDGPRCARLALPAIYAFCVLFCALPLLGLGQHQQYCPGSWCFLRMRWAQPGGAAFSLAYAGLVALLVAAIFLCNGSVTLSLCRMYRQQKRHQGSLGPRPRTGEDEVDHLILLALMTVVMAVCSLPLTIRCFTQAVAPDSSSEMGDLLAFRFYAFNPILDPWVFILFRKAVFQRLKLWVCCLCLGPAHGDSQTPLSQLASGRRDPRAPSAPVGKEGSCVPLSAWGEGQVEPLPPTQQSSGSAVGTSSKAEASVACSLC

For `COc1ccc2cc(OCC3(C(=O)O)CN(C(=O)c4ccc(F)cc4)C3)ccc2c1` [PF-04418948], the Kb at human DP1 receptors was 48.3 µM; at human IP receptors it was 1.7 µM.
